Active and inactive are the calls of the source. The rule behind the calls is not given here.

For series [1], the system named is Plasmodium falciparum. The series is described as follows: Inhibition of Plasmodium falciparum 3D7 falcipain-2 by fluorescence spectrophotometry.
Series [2] has as its system Plasmodium falciparum. As to the kind of experiment: Antiplasmodial activity against Plasmodium falciparum infected in human erythrocytes assessed as blockade of parasite-mediated rupture of erythrocytes by Giemsa staining. Format: functional, organism-based. In a few lines:
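Giemsa-stained thin blood films were read from schizonts exposed at 36 h post invasion to 10 µM inhibitor, to assess rupture and morphology.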

The test system of series [3] is Plasmodium falciparum. The series is described as follows: Antiplasmodial activity against Plasmodium falciparum schizont infected in human erythrocytes assessed as effect on parasite ring-to-schizont morphology at 1 to 50 uM after 24 by propidium iodide staining-based FACS analysis. Format: functional, organism-based. (Flow cytometry measures light scatter and fluorescence of single cells or particles in a stream.)

Series [4] in a line: Cytotoxicity against african green monkey BSC1 cells after 24 hrs by celltiter glo assay. The class given is cell-based. Particulars: chlorocebus aethiops, bsc-1, 24 h. In a few lines:
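BSC-1 African green monkey kidney epithelial cells exposed to compounds; viability read by CellTiter-Glo luminescence.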
In general terms: ATP-based viability assays read luminescence as a measure of living cells.

The target in series [5] is T1, Cysteine proteinase falcipain-1 (Plasmodium falciparum 3D7) (UniProt Q8I6V0).
T1 sequence (whole entry): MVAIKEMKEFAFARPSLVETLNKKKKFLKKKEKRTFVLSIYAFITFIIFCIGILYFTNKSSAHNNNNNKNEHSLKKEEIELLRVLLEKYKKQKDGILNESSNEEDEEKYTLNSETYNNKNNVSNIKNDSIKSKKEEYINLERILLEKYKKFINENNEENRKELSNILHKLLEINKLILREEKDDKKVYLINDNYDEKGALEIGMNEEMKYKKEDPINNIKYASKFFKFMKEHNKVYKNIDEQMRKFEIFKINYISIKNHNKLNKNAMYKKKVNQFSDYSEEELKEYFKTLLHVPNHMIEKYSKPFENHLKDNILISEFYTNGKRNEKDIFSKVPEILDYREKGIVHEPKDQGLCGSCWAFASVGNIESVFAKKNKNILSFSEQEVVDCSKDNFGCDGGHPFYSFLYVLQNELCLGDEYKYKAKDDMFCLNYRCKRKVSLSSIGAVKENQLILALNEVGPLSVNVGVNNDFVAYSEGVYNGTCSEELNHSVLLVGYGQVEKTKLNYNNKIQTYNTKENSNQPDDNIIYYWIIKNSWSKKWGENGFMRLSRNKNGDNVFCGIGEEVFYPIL
As to the kind of experiment: Inhibition of Plasmodium falciparum 3D7 falcipain-1 by fluorescence spectrophotometry.

Turning to `CCC[C@H](N)C(=O)N[C@H](/C=C/S(=O)(=O)c1ccccc1)CCc1ccccc1`, the inhibition result (in the series on Plasmodium falciparum [1]; in series [5]) was “Active” throughout. In addition, the result in the series on Plasmodium falciparum [2] was Active. The outcome in the series on Plasmodium falciparum [3] was inactive. Besides, in series [4], the Activity result is “Non-toxic”.

`C[C@H](N)C(=O)N[C@H](/C=C/S(=O)(=O)c1ccccc1)CCc1ccccc1`: the inhibition entry (in the series on Plasmodium falciparum [1]; in series [5]) was “Active” in each case. In addition, the result in the series on Plasmodium falciparum [2] was Active. Besides, in the series on Plasmodium falciparum [3], the result was inactive. Besides, in series [4], the Activity result is given as “Non-toxic”.

The record behind these values is ChEMBL document CHEMBL1240337, “Identification of proteases that regulate erythrocyte rupture by the malaria parasite Plasmodium falciparum” (Nat Chem Biol, 2008).
